TbMetRS inhib: Trypanosoma brucei MetRS inhibition; actives 0.4% (n = 360,000); inhibition, % at 11.9 µM; purified T. brucei MetRS, ATP depletion, Kinase-Glo luminescence;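 active means inhibition above a per-plate cutoff of the control wells' mean inhibition plus 3 SD, cut at about 5.5% in these data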;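 further: 0% = DMSO wells median and 100% = median of wells with control inhibitor compound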
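Material: parasite MetRS enzyme / Replication: singlicate, one well per compound / Signal: luminescence of leftover ATP / Schedule: 2 h aminoacylation at 25 °C after 15 min preincubation / Medium: HEPES-MgCl2-KCl buffer plus DTT, spermine, BSA, pyrophosphatase / Doses: 11.9 µM single point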
Arr AP2 block: blocks beta-arrestin peptide binding to AP2 adaptin. FITC-arrestin peptide / GST-AP2 beads, flow cytometry; AP2 beta2 appendage carries R879A mutation. inhibition, % at 10 µM. AID 504490. actives 0.31% (n = 340,000);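 active means inhibition above a set limit, near 3 SD of compounds lacking own fluorescence, cut at about 54% in these data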;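 further: plate controls were DMSO wells for no effect and 5 µM unlabelled arrestin peptide for full effect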
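System: GST-tagged AP2 beta2-adaptin appendage (R879A) on 4 µm glutathione beads / Reagent: FITC-arrestin peptide, 50 nM / Detection: HyperCyt-sampled flow cytometry, FL1 channel, ex 488/em 535 nm / Timing: 12 min plus 1 h, RT / Buffer or medium: PBS plus Tween 20 (0.05%) and BSA (0.1%)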
MT1-MMP act inh: blocks activation of human MT1-MMP; actives 0.061% (n = 360,000); P50281; GFP/RFP ratio change, % at 20 µM; HT1080 RFP-PRO-GFP cells, GFP/RFP ratio fluorescence, overnight; percent of plate control window, DMSO zero;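 active means GFP/RFP ratio change of at least 30% with cell ATP level not reduced by more than half and red fluorescence within 50% of control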
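Assay system: HT1080 RFP-PRO-GFP cells | Dosing: 20 µM single dose, 1% DMSO | Incubation: Cells overnight before dosing, compound overnight, 37 °C, 5% CO2 | Evaluation: GFP/RFP fluorescence ratio | Control set: DMSO-only wells and HT1080 RFP-L50D-GFP cell wells as references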
SKN-1 block: blocks SKN-1 activity in C. elegans; C. elegans VP596 Pgst-4::GFP/RFP ratio, acrylamide-induced, 24 h; inhibition, % at 21.8 µM; actives 0.49% (n = 360,000); AID 624304;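 active means interference check ratio from 0.5 to 1.5 plus GFP to RFP signal ratio inhibition reaching or exceeding a fixed threshold, cut at about 30% in these data, passing the limit was not always enough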
Rin1 Abl inh: human Rin1-Abl interaction inhibition. P00519+Q13671. inhibition, % at 7.35 µM. TR-FRET Rin1/Abl binding, biochemical. actives 0.4% (n = 360,000); in the data active means inhibition above about 5%, passing the limit was not always enough
Target sequence (P00519 whole entry, looked up): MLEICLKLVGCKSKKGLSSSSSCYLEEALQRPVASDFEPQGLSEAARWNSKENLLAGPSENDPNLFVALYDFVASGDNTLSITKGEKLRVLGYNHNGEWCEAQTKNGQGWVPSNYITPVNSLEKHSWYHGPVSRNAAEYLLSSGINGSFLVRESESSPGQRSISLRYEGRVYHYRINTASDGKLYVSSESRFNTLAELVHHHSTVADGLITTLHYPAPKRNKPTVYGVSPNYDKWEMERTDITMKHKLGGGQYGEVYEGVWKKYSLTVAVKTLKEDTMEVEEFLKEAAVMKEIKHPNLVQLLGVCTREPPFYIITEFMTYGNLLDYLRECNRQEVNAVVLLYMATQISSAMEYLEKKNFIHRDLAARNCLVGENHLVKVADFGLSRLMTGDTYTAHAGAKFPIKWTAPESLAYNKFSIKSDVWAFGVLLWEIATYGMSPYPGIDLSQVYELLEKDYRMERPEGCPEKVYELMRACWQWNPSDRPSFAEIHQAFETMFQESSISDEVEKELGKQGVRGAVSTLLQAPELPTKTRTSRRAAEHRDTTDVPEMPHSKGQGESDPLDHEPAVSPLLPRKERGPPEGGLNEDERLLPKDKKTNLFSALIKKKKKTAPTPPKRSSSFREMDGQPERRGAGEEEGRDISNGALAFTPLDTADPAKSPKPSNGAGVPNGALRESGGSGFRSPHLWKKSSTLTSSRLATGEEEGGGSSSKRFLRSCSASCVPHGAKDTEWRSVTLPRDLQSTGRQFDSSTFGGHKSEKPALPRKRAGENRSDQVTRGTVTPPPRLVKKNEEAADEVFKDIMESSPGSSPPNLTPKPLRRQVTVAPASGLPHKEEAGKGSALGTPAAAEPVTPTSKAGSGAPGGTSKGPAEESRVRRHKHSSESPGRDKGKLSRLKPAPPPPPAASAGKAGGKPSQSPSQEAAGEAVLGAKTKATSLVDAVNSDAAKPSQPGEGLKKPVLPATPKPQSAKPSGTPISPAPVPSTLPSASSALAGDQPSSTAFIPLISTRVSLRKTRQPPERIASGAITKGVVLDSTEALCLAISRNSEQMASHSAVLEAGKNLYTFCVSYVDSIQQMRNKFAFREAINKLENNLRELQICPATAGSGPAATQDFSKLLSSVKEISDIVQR
Target sequence (Q13671 whole entry, looked up): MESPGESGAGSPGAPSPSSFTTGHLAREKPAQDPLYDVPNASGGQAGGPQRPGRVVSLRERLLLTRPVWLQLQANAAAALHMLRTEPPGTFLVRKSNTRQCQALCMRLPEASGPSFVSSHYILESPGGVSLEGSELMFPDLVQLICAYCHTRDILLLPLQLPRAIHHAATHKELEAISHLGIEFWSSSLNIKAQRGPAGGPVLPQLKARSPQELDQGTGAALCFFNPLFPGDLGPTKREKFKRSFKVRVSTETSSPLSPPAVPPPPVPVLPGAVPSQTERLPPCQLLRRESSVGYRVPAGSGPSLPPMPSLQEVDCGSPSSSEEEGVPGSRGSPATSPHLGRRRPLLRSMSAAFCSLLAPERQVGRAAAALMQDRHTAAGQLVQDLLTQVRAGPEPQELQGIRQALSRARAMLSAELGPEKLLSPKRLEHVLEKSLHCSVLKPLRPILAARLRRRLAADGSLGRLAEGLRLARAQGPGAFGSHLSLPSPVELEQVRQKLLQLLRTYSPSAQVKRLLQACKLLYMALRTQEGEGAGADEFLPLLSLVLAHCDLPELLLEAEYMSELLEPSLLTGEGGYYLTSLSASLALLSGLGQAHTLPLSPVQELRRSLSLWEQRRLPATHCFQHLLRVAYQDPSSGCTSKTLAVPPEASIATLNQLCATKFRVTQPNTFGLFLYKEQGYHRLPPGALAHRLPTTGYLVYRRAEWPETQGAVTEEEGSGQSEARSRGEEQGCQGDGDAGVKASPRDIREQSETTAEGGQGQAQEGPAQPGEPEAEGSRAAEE
The depositor's hits bear a star. In the library only some 1.6% were active in any assay of this set; here they are far more common.

What do the screens show for `O=C(Nc1ccccc1Cl)c1cnccn1`?
TbMetRS inhib: -0.5; Arr AP2 block: -3.4; MT1-MMP act inh: 1.7; SKN-1 block: -4.5; Rin1 Abl inh: -2.6

Results for COc1ccc(N2C(=O)c3ccccc3NC(=O)C2C(=O)NCc2ccco2)cc1 (stereo not given) ?
TbMetRS inhib: -0.1; MT1-MMP act inh: -1.5; SKN-1 block: 14.3

How did O=C(NCC1CCCO1)C1CCC(=O)N1Cc1ccccc1Cl (stereo not given) do in these assays?
TbMetRS inhib: -1.3; Arr AP2 block: 7.8; MT1-MMP act inh: -0.2; SKN-1 block: 6.2; Rin1 Abl inh: -2.7

How did O=[N+]([O-])c1cccc2ccc(/C=C/c3ccc(F)cc3)nc12 do in these assays?
TbMetRS inhib: -0.6; Arr AP2 block: 11.8; MT1-MMP act inh: 2.8; SKN-1 block: 36.5*; Rin1 Abl inh: -3.0

Results for NC(=O)c1cc(N)ccc1N1CCCCC1 ?
TbMetRS inhib: -0.8; Arr AP2 block: -2.4; MT1-MMP act inh: 0.4; SKN-1 block: -6.1; Rin1 Abl inh: 2.7

Results for O=C(c1ccc(OC2CCN(C/C=C/c3ccccc3)CC2)cc1)N1CCCC1 ?
TbMetRS inhib: -0.5; Arr AP2 block: -13.2; MT1-MMP act inh: -1.5; SKN-1 block: 6.6; Rin1 Abl inh: 2.9

Results for O=C(NCc1ccccn1)[C@@H]1CCCN1C(=O)[C@@H]1CCCN1C(=O)c1cccc2ccccc12 ?
TbMetRS inhib: -2.1; MT1-MMP act inh: -0.9; SKN-1 block: -4.7

How did CCN(CC)S(=O)(=O)c1cccc2c(N(C)C)cccc12 do in these assays?
TbMetRS inhib: 0.4; Arr AP2 block: -2.3; MT1-MMP act inh: -2.3; SKN-1 block: 45.1*; Rin1 Abl inh: -0.3

Results for CCOC(=O)c1ccc(N=Nc2c(C)c(C#N)c(O)[nH]c2=O)cc1 ?
TbMetRS inhib: -0.5; Arr AP2 block: 2.0; MT1-MMP act inh: 1.0; SKN-1 block: 41.4*; Rin1 Abl inh: -2.4

Results for O=C(O)CSc1nnc(SCc2cccc3ccccc23)s1 ?
TbMetRS inhib: 0.3; Arr AP2 block: 0.3; MT1-MMP act inh: -3.9; SKN-1 block: -10.5; Rin1 Abl inh: 0.7

Results for Cc1ccc(S(=O)(=O)N2[C@H](CC(=O)c3ccc(Cl)c(Cl)c3)OC[C@@H]2C(C)C)cc1 ?
TbMetRS inhib: -1.1; MT1-MMP act inh: 3.1; SKN-1 block: 5.1

What do the screens show for `CCCC(C)C(=O)NCc1ccccc1OC` (stereo not given)?
TbMetRS inhib: -0.3; Arr AP2 block: 2.1; MT1-MMP act inh: 8.3; SKN-1 block: 40.6*; Rin1 Abl inh: 0.6

What do the screens show for `C=CCn1c(COc2ccccc2F)nnc1SCC(=O)Nc1cc2oc3ccccc3c2cc1OC`?
TbMetRS inhib: -0.3; Arr AP2 block: 11.8; MT1-MMP act inh: 1.3; SKN-1 block: 2.4; Rin1 Abl inh: 2.8

What do the screens show for `Clc1nssc1=Nc1ccc(Br)cc1`?
TbMetRS inhib: -0.2; Arr AP2 block: 31.9; MT1-MMP act inh: 0.9; SKN-1 block: 94.2*; Rin1 Abl inh: 2.6

How did O=c1[nH]nc(Cc2ccc(Cl)cc2)c2ccccc12 do in these assays?
TbMetRS inhib: 0.8; Arr AP2 block: 0.3; MT1-MMP act inh: 2.6; SKN-1 block: -2.1; Rin1 Abl inh: 1.1

What do the screens show for `O=C(O)C1CCC(C(=O)O)O1` (stereo not given)?
TbMetRS inhib: -0.4; Arr AP2 block: 29.8; MT1-MMP act inh: -2.9; SKN-1 block: 18.3; Rin1 Abl inh: 6.2

How did FC(F)(F)c1cc(C(F)(F)F)c2ccc(Oc3ccccc3)nc2n1 do in these assays?
TbMetRS inhib: -1.5; Arr AP2 block: 4.7; MT1-MMP act inh: 3.1; SKN-1 block: -10.9; Rin1 Abl inh: -1.1

How did Cc1cc(C)c2cc(C#N)c(N3CCCC3)nc2c1 do in these assays?
TbMetRS inhib: -0.1; Arr AP2 block: 6.3; MT1-MMP act inh: -2.6; SKN-1 block: 48.2*; Rin1 Abl inh: -9.2

What do the screens show for `CC(=O)c1cccc(NC(=O)Cn2cnc(S(=O)(=O)N3CCCCC3)c2)c1`?
TbMetRS inhib: 0.6; Arr AP2 block: -9.2; MT1-MMP act inh: 1.2; SKN-1 block: 28.4; Rin1 Abl inh: 0.6

How did Cc1oncc1-c1csc(-c2ccccc2Cl)n1 do in these assays?
TbMetRS inhib: -0.2; Arr AP2 block: -4.5; MT1-MMP act inh: -0.1; SKN-1 block: 44.7*; Rin1 Abl inh: 3.8

Results for Cc1csc(SCC(=O)Nc2nc3ccccc3s2)n1 ?
TbMetRS inhib: -0.9; Arr AP2 block: 3.9; MT1-MMP act inh: -0.1; SKN-1 block: -19.4; Rin1 Abl inh: -0.1

Results for COC(=O)C1=CN(c2ccc(F)cc2)C(N)=C(C#N)C1c1cccc(OC)c1OC (stereo not given) ?
TbMetRS inhib: 0.1; MT1-MMP act inh: -3.0; SKN-1 block: -3.3

What do the screens show for `Clc1ccc(OCCCCSc2ncccn2)cc1`?
TbMetRS inhib: 0.1; Arr AP2 block: -5.2; MT1-MMP act inh: 1.8; SKN-1 block: 91.4*; Rin1 Abl inh: 3.7

How did Fc1ccc(Nc2cccc3nccnc23)cc1 do in these assays?
TbMetRS inhib: -0.2; Arr AP2 block: 48.2; MT1-MMP act inh: 1.8; SKN-1 block: 45.2*; Rin1 Abl inh: -1.1

What do the screens show for `C=CCN1C(=O)CSC1=Nc1ccc(C(=O)O)cc1`?
TbMetRS inhib: -0.3; Arr AP2 block: -6.5; MT1-MMP act inh: -0.8; SKN-1 block: 8.5; Rin1 Abl inh: 2.3

How did C=CCN1C(=O)C(=O)N(Cc2nc3ccccc3s2)C1=O do in these assays?
TbMetRS inhib: -0.1; Arr AP2 block: 3.2; MT1-MMP act inh: 0.2; SKN-1 block: 47.9*; Rin1 Abl inh: -0.3

What do the screens show for `CCCOC(=O)c1ccc(NC(=O)/C=C/c2cccs2)cc1`?
TbMetRS inhib: -0.3; Arr AP2 block: -3.0; MT1-MMP act inh: -6.5; SKN-1 block: 46.9*; Rin1 Abl inh: 5.8

How did CCOc1cc(/C=N/NC(=O)c2ccccn2)ccc1OC(=O)c1cccs1 do in these assays?
TbMetRS inhib: -0.2; Arr AP2 block: 39.7; MT1-MMP act inh: 0.8; SKN-1 block: 11.9; Rin1 Abl inh: 2.4

What do the screens show for `COCCNC(=O)c1ccc(-c2ccc(OC)cc2C)c2ccoc12`?
TbMetRS inhib: -0.2; MT1-MMP act inh: -0.5; SKN-1 block: 35.9*; Rin1 Abl inh: -5.0

How did COc1ccc(/C=C2/C(=O)N(c3ccccc3)N=C2C)cc1 do in these assays?
TbMetRS inhib: 0.6; Arr AP2 block: 1.5; MT1-MMP act inh: 2.3; SKN-1 block: 2.1; Rin1 Abl inh: 8.1*

Results for OC(c1ccc(Cl)c(F)c1)c1ncc(-c2ccc(Oc3ccccc3)cc2)[nH]1 (stereo not given) ?
TbMetRS inhib: 0.0; MT1-MMP act inh: 2.7; SKN-1 block: 19.4; Rin1 Abl inh: -2.2

What do the screens show for `CC1CCN(CCCOc2ccc(Cl)cc2Br)CC1`?
TbMetRS inhib: 5.4; Arr AP2 block: 12.2; MT1-MMP act inh: -0.6; SKN-1 block: 3.9; Rin1 Abl inh: -0.2
